Reference: ChEMBL document CHEMBL3992496, “Oligonucleotide transition state analogues of saporin L3” (Eur J Med Chem, 2017)
pIC50, pKi: −log10 of the molar value.

Experiments:
[1] = Competitive inhibition of Saponaria officinalis saporin L3 expressed in yeast using RNA A10 as substrate preincubated for 10 mins followed substrate addition by luciferase assay
[2] = Competitive inhibition of Saponaria officinalis saporin L3 A14C mutant expressed in yeast using yeast tRNA as substrate
Summary of the method: (§1)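 Saporin L3 A14C, secreted from yeast and purified. Substrate held fixed: isolated rabbit 80S ribosomes (100 nM) or yeast tRNA (1.0 mg/mL). Inhibitor preincubated with enzyme 10 min for slow-onset binding before substrate, then adenine release read by coupled luciferase method. Ki* taken from competitive inhibition fit.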

[3] = Competitive inhibition of Saponaria officinalis saporin L3 expressed in yeast using yeast tRNA as substrate
[4] = Competitive inhibition of Saponaria officinalis saporin L3 A14C mutant expressed in yeast using rabbit rRNA as substrate; summary of the method: as §1
[5] = Competitive inhibition of Saponaria officinalis saporin L3 expressed in yeast using rabbit rRNA as substrate
Summary of the method: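 Saporin L3 secreted from yeast cultures and purified to near-homogeneity. Substrate was isolated rabbit 80S ribosomes purified in-house, fixed at 100 nM, with concentration from A260. Inhibitor at varying concentrations was preincubated with enzyme for 10 min. K_i* was taken as slow-onset competitive inhibition.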

[6] = Inhibition of yeast expressing Saponaria officinalis saporin L3 A14C mutant-mediated suppression of luciferase mRNA translation in rabbit reticulocyte extract preincubated with protein for 10 mins followed by addition of rabbit reticulocyte translation system for 90 mins by luciferase assay
Summary of the method: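 Rabbit reticulocyte lysate translation of luciferase-encoding mRNA. 10 nM SAP A14C preincubated 10 min with increasing inhibitor in pH 7.4 buffer, then added to translation mix, 30 °C, 90 min. Luciferase luminescence read. Control contained top inhibitor concentration without enzyme. Percent translation vs log inhibitor fit to dose-response curve for EC50.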

[7] = Competitive inhibition of Saponaria officinalis saporin L1 using RNA A10 as substrate preincubated for 10 mins followed substrate addition by continuous luciferase assay

| SMILES | pKi [1] | further results |
| --- | --- | --- |
| CO[C@@H]1[C@H](O)[C@@H](COP(=O)(O)O[C@H]2CN(Cc3c[nH]c4c(N)ncnc34)C[C@@H]2COP(=O)(O)OC2[C@@H](OC)[C@H](n3cnc4c(=O)[nH]c(N)nc43)O[C@@H]2CO)O[C@H]1n1cnc2c(=O)[nH]c(N)nc21 (stereo partly drawn) | 7.48 | – |
| CO[C@@H]1[C@H](OP(=O)(O)OCCCO)[C@@H](COP(=O)(O)O[C@H]2CN(Cc3c[nH]c4c(N)ncnc34)C[C@@H]2COP(=O)(O)OCCCO)O[C@H]1n1cnc2c(=O)[nH]c(N)nc21 | 8.48 | pKi [2]: 8.08; pKi [3]: 8.00; pKi [4]: 8.27; pKi [5]: 8.17; pIC50 [6]: 7.89 |
| CO[C@@H]1[C@H](O)[C@@H](COP(=O)(O)O[C@H]2[C@@H](OC)[C@H](n3cnc4c(=O)[nH]c(N)nc43)O[C@@H]2COP(=O)(O)O[C@H]2CN(Cc3c[nH]c4c(N)ncnc34)C[C@@H]2COP(=O)(O)OC2[C@@H](OC)[C@H](n3cnc4c(=O)[nH]c(N)nc43)O[C@@H]2CO)O[C@H]1n1cnc2c(N)ncnc21 (stereo partly drawn) | 8.21 | – |
| CO[C@@H]1[C@H](OP(=O)(O)OC[C@H]2O[C@@H](n3cnc4c(=O)[nH]c(N)nc43)[C@H](OC)[C@@H]2OP(=O)(O)OC[C@H]2CN(Cc3c[nH]c4c(N)ncnc34)C[C@@H]2OP(=O)(O)OCCCO)[C@@H](CO)O[C@H]1n1cnc2c(=O)[nH]c(N)nc21 | 6.67 | – |
| CO[C@@H]1[C@H](OP(=O)(O)OCCCO)[C@@H](COP(=O)(O)O[C@H]2CN(Cc3c[nH]c4c(N)ncnc34)C[C@@H]2CO)O[C@H]1n1cnc2c(=O)[nH]c(N)nc21 | 4.97 | – |
| CO[C@@H]1[C@H](O)[C@@H](COP(=O)(O)O[C@H]2CN(Cc3c[nH]c4c(N)ncnc34)C[C@@H]2COP(=O)(O)OCCCO)O[C@H]1n1cnc2c(=O)[nH]c(N)nc21 | 7.71 | – |
| CO[C@@H]1[C@H](OP(=O)(O)OC[C@H]2CN(Cc3c[nH]c4c(N)ncnc34)C[C@@H]2OP(=O)(O)OCCCO)[C@@H](COP(=O)(O)OCCCO)O[C@H]1n1cnc2c(=O)[nH]c(N)nc21 | 6.73 | – |
| CO[C@@H]1[C@H](OP(=O)(O)OCCCO)[C@@H](COP(=O)(O)OCC(CNCc2c[nH]c3c(N)ncnc23)COP(=O)(O)OCCCO)O[C@H]1n1cnc2c(=O)[nH]c(N)nc21 (mixture of isomers) | 7.57 | – |
| CO[C@@H]1[C@H](O)[C@@H](COP(=O)(O)O[C@H]2CN(Cc3c[nH]c4c(N)ncnc34)C[C@@H]2CO)O[C@H]1n1cnc2c(=O)[nH]c(N)nc21 | 4.67 | – |
| CO[C@@H]1[C@H](OP(=O)(O)OCCCO)[C@@H](COP(=O)(O)O[C@H]2CN(CCc3c[nH]c4c(N)ncnc34)C[C@@H]2COP(=O)(O)OCCCO)O[C@H]1n1cnc2c(=O)[nH]c(N)nc21 | 7.91 | – |
| CO[C@@H]1[C@H](OP(=O)(O)OC[C@H]2CN(Cc3c[nH]c4c(N)ncnc34)C[C@@H]2OP(=O)(O)OC[C@H]2O[C@@H](n3cnc4c(=O)[nH]c(N)nc43)[C@H](OC)[C@@H]2OP(=O)(O)OCCCO)[C@@H](COP(=O)(O)OCCCO)O[C@H]1n1cnc2c(=O)[nH]c(N)nc21 | 8.13 | – |
| CO[C@@H]1[C@H](OP(=O)(O)OC[C@H]2CN(Cc3c[nH]c4c(N)ncnc34)C[C@@H]2OP(=O)(O)OC[C@H]2O[C@@H](n3cnc4c(=O)[nH]c(N)nc43)[C@H](OC)[C@@H]2OP(=O)(O)OCCCO)[C@@H](CO)O[C@H]1n1cnc2c(=O)[nH]c(N)nc21 | 7.98 | – |
| CO[C@@H]1[C@H](OP(=O)(O)OCCCO)[C@@H](COP(=O)(O)OCC(COP(=O)(O)OCCCO)NCc2c[nH]c3c(N)ncnc23)O[C@H]1n1cnc2c(=O)[nH]c(N)nc21 (stereo partly drawn) | – | pKi [7]: 7.36 |
